Columns and labels:
Assay type in all cases: ADME, organism-based
[1] = Plasma concentration in Swiss outbred mouse at […], iv at 1 hr by LC-MS analysis
[2] = Plasma concentration in Swiss outbred mouse at 48 mg/kg administered via oral gavage at 24 hrs by LC-MS analysis
Method in brief: (§1)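 Single oral administration of 48 mg/kg to male Swiss outbred mice. Plasma concentration-time profile reported as the mean and range of n=2 mice per time point.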

[3] = (§2) Plasma concentration in Sprague-Dawley rat at 20 mg/kg administered via oral gavage at […] by LC-MS analysis
[4] = Plasma concentration in Sprague-Dawley rat at 20 mg/kg administered via oral gavage at 0.5 hrs by LC-MS analysis
Method in brief: (§3)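 Male Sprague Dawley rats were dosed IV (nominal 1 mg/kg; 0.9 mg/kg actual) or orally (nominal 20 mg/kg; 19 mg/kg actual). Plasma concentration–time profiles were determined, with n=2 rats per time point, and mean and range reported.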

[5] = Plasma concentration in Sprague-Dawley rat at 1 mg/kg, iv administered as 10 mins infusion measured at 5.17 hrs by LC-MS analysis; method in brief: as §3
[6] = Plasma concentration in Sprague-Dawley rat at 20 mg/kg administered via oral gavage at 1 hr by LC-MS analysis; method in brief: as §3
[7] = Plasma concentration in Swiss outbred mouse at […], iv at 0.008 hrs by LC-MS analysis
[8] = Plasma concentration in Swiss outbred mouse at […], iv at 2 hrs by LC-MS analysis
[9] = as §2; remark: listed apart in the source
[10] = Plasma concentration in Sprague-Dawley rat at 1 mg/kg, iv administered as 10 mins infusion measured at 24.17 hrs by LC-MS analysis; method in brief: as §3
[11] = Plasma concentration in Sprague-Dawley rat at 1 mg/kg, iv administered as 10 mins infusion measured at 1.17 hrs by LC-MS analysis; method in brief: as §3
[12] = Plasma concentration in Sprague-Dawley rat at 1 mg/kg, iv administered as 10 mins infusion measured at 0.08 hrs by LC-MS analysis; method in brief: as §3
[13] = Plasma concentration in Sprague-Dawley rat at 20 mg/kg administered via oral gavage at 4 hrs by LC-MS analysis; method in brief: as §3
[14] = (§4) Plasma concentration in Swiss outbred mouse at […], iv at […] by LC-MS analysis
[15] = Plasma concentration in Swiss outbred mouse at […], iv at 4 hrs by LC-MS analysis
[16] = Plasma concentration in Swiss outbred mouse at 48 mg/kg administered via oral gavage at 4 hrs by LC-MS analysis; method in brief: as §1
[17] = (§5) Plasma concentration in Sprague-Dawley rat at 1 mg/kg, iv administered as 10 mins infusion measured at […] by LC-MS analysis
[18] = Plasma concentration in Swiss outbred mouse at 48 mg/kg administered via oral gavage at 2 hrs by LC-MS analysis; method in brief: as §1
[19] = Plasma concentration in Sprague-Dawley rat at 1 mg/kg, iv administered as 10 mins infusion measured at 10.17 hrs by LC-MS analysis; method in brief: as §3
[20] = Plasma concentration in Swiss outbred mouse at […], iv at 0.5 hrs by LC-MS analysis
[21] = Plasma concentration in Sprague-Dawley rat at 1 mg/kg, iv administered as 10 mins infusion measured at 0.5 hrs by LC-MS analysis; method in brief: as §3
[22] = Plasma concentration in Swiss outbred mouse at 48 mg/kg administered via oral gavage at […] by LC-MS analysis
[23] = Plasma concentration in Swiss outbred mouse at 48 mg/kg administered via oral gavage at 10 hrs by LC-MS analysis; method in brief: as §1
[24] = Plasma concentration in Swiss outbred mouse at […], iv at 10 hrs by LC-MS analysis
[25] = Plasma concentration in Swiss outbred mouse at […], iv at 24 hrs by LC-MS analysis
[26] = Plasma concentration in Swiss outbred mouse at […], iv at 0.08 hrs by LC-MS analysis
[27] = Plasma concentration in Swiss outbred mouse at 48 mg/kg administered via oral gavage at 0.5 hrs by LC-MS analysis; method in brief: as §1
[28] = as §5; remark: listed apart in the source
[29] = as §4; remark: listed apart in the source
[30] = Plasma concentration in Swiss outbred mouse at […], iv at 0.033 hrs by LC-MS analysis
[31] = Plasma concentration in Sprague-Dawley rat at 1 mg/kg, iv administered as 10 mins infusion measured at 2.67 hrs by LC-MS analysis; method in brief: as §3
[32] = Plasma concentration in Swiss outbred mouse at 48 mg/kg administered via oral gavage at 7.5 hrs by LC-MS analysis; method in brief: as §1
[33] = Plasma concentration in Sprague-Dawley rat at 1 mg/kg, iv administered as 10 mins infusion measured at 16.17 hrs by LC-MS analysis; method in brief: as §3
[34] = Plasma concentration in Swiss outbred mouse at […], iv at 7.5 hrs by LC-MS analysis
[35] = Plasma concentration in Sprague-Dawley rat at 20 mg/kg administered via oral gavage at 5 hrs by LC-MS analysis; method in brief: as §3
[36] = Plasma concentration in Swiss outbred mouse at 48 mg/kg administered via oral gavage at 1 hr by LC-MS analysis; method in brief: as §1

concentration at 1 h [1]: 43 nM
concentration at 24 h [2]: 208 nM
concentration at […] [3]: 45.5 nM
concentration at 0.5 h [4]: 65 nM
concentration at 5.17 h [5]: 35 nM
concentration at 1 h [6]: 80 nM
concentration at 0.008 h [7]: 841 nM
concentration at 2 h [8]: 26 nM
concentration at […] [9]: 50 nM
concentration at 24.17 h [10]: 20 nM
concentration at 1.17 h [11]: 29 nM
concentration at 0.08 h [12]: 334 nM
concentration at 4 h [13]: 28 nM
concentration at […] [14]: 54 nM
concentration at 4 h [15]: 29 nM
concentration at 4 h [16]: 132 nM
concentration at […] [17]: 255 nM
concentration at 2 h [18]: 494 nM
concentration at 10.17 h [19]: 29 nM
concentration at 0.5 h [20]: 44 nM
concentration at 0.5 h [21]: 36 nM
concentration at […] [22]: 171 nM
concentration at 10 h [23]: 192 nM
concentration at 10 h [24]: 23 nM
concentration at 24 h [25]: 22 nM
concentration at 0.08 h [26]: 80 nM
concentration at 0.5 h [27]: 812 nM
concentration at […] [28]: 71 nM
concentration at […] [29]: 310 nM
concentration at 0.033 h [30]: 149 nM
concentration at 2.67 h [31]: 20 nM
concentration at 7.5 h [32]: 239 nM
concentration at 16.17 h [33]: 25 nM
concentration at 7.5 h [34]: 31 nM
concentration at 5 h [35]: 27 nM
concentration at 1 h [36]: 693 nM
Compound: CN(C)CCCNc1ccc(-c2ccc(F)c(Cl)c2)o1
